Activity calls are given as the source filed them. The calls are words filed in the database; no cut-off is given here. Starred links: 1 amine or outer side, 2 acyl side, 3 side chain; linkers in the order of their positions; H or OH if unused. Positions of bridges follow the written chain, without caps; N, C: chain ends. Non-standard residues stand in square brackets, D forms with d. Residues, ends and D or L forms follow the SMILES beside them. *: point of attachment. NMeW = CN[C@@H](Cc1c[nH]c2ccccc12)C(=O)O; NH(CH2CH2O)2(CH2)6Cl = ClCCCCCCOCCOCCN*; Ala(2-furyl) = N[C@@H](Cc1ccco1)C(=O)O; NMeY = CN[C@@H](Cc1ccc(O)cc1)C(=O)O; Suc = O=C(CCC(=O)[*:2])[*:1]; hLeu = CC(C)CC[C@H](N)C(=O)O; NMeA = CN[C@@H](C)C(=O)O; Nle = CCCC[C@H](N)C(=O)O
What was measured:
[1] = target: T1, Calcium and integrin-binding protein 1 (Homo sapiens, UniProt Q99828); test: Displacement of Alexa Fluor 647 labelled UNC10245092 peptide from CIB1 (unknown origin) preincubated for 20 mins followed by Alexa-CIB1 phage peptide addition and measured after 20 to 30 mins by TR-FRET assay
T1 sequence (Q99828 whole entry): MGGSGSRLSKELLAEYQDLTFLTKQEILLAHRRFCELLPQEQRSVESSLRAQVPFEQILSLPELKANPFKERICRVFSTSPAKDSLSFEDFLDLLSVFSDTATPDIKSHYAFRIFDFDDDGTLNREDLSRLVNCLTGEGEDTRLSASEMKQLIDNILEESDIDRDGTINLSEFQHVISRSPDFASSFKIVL

[2] = Stability in human MDA-MB-468 cell lysates assessed as compound remaining at 150 uM after 24 hrs by LCMS method; assay type: ADME, subcellular; conditions: read-out: Stabilty
How it was run: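 Peptides were incubated in MDA-MB-468 cell lysates at 37 °C.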

MDA-MB-468 = test: Cytotoxicity against human MDA-MB-468 cells assessed as cell death at 30 uM incubated for 24 hrs by trypan blue assay; assay type: functional
[3] = Cytotoxicity against human MDA-MB-231 cells assessed as cell death at 30 uM incubated for 24 hrs by trypan blue assay; assay type: cell-based; conditions: mda-mb-231, 24 h
[4] = target: T1, Calcium and integrin-binding protein 1; test: Binding affinity to full length CIB1 (unknown origin) at 300 uM by isothermal titration calorimetry
[5] = target: T2, Calcium and integrin-binding protein 1 (Homo sapiens) (UniProt Q99828); test: Inhibition of CIB1 in human MDA-MB-468 cells assessed as reduction in AKT activity after 6 to 24 hrs by Western blotting analysis; assay type: cell-based; conditions: time 6-24 hrs
T2 sequence (whole entry): T1 sequence (Q99828 whole entry)
How it was run: (§1)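 Cells were treated with peptide for 6 h and for 24 h alongside a DMSO vehicle control. Lysates were then immunoblotted for phospho-AKT, phospho-ERK and CIB1, and the levels were compared with the DMSO-treated cells.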

[6] = target: T2, Calcium and integrin-binding protein 1 (Homo sapiens); test: Inhibition of CIB1 in human MDA-MB-231 cells assessed as reduction in AKT activity after 6 to 24 hrs by Western blotting analysis; assay type: cell-based; conditions: time 6-24 hrs; how it was run: as §1
[7] = target: T2, Calcium and integrin-binding protein 1 (Homo sapiens); test: Inhibition of CIB1 in human MDA-MB-468 cells assessed as reduction in ERK activity after 6 to 24 hrs by Western blotting analysis; assay type: cell-based; conditions: time 6-24 hrs; how it was run: as §1
[8] = target: T2, Calcium and integrin-binding protein 1 (Homo sapiens); test: Inhibition of CIB1 in human MDA-MB-231 cells assessed as reduction in ERK activity after 6 to 24 hrs by Western blotting analysis; assay type: cell-based; conditions: time 6-24 hrs; how it was run: as §1
[9] = target: T2, Calcium and integrin-binding protein 1 (Homo sapiens); test: Inhibition of CIB1 in human MDA-MB-468 cells assessed as reduction in CIB1 level after 6 hrs by Western blotting analysis; assay type: cell-based; how it was run: as §1
[10] = target: T2, Calcium and integrin-binding protein 1 (Homo sapiens); test: Inhibition of CIB1 in human MDA-MB-231 cells assessed as reduction in CIB1 level after 6 hrs by Western blotting analysis; assay type: cell-based; how it was run: as §1

Row | SMILES | IC50 [1] | remaining at 24 h, 150 µM [2] | Activity (MDA-MB-468) | Activity [3] | further results
1 | CC[C@H](C)[C@@H]1NC(=O)[C@H](CC(C)C)NC(=O)[C@H](Cc2c[nH]c3ccccc23)NC(=O)[C@H](Cc2ccc(O)cc2)NC(=O)[C@@H]2CCCN2C(=O)[C@H](CCC(N)=O)NC(=O)[C@H](C)NC(=O)[C@H](Cc2ccc(O)cc2)NC(=O)CSC[C@@H](C(N)=O)NC(=O)[C@H](Cc2c[nH]c3ccccc23)NC(=O)[C@H](CC(N)=O)NC1=O ({CH2CO}-YAQPYWLINWC-NH2; thioether N-11) | 9 nM | 21.9% | 2.7% | 1.5% | –
2 | CSCC[C@H](NC(=O)[C@H](C)NC(=O)CNC(=O)[C@H](Cc1ccc(O)cc1)NC(=O)[C@H](C)NC(=O)[C@H](Cc1ccccc1)NC(=O)[C@H](CO)NC(=O)CNC(=O)CNC(=O)[C@H](CC(=O)O)NC(=O)[C@H](CCC(=O)O)NC(=O)[C@H](CCC(N)=O)NC(=O)[C@@H]1CCCN1C(=O)[C@H](CCCNC(=N)N)NC(=O)[C@H](CCCNC(=N)N)NC(=O)[C@H](CCCNC(=N)N)NC(=O)[C@H](CCC(N)=O)NC(=O)[C@H](CCCNC(=N)N)NC(=O)[C@H](CCCNC(=N)N)NC(=O)[C@H](CCCCN)NC(=O)[C@H](CCCCN)NC(=O)[C@H](CCCNC(=N)N)NC(=O)CNC(=O)CCC(=O)NCCOCCOCCCCCCCl)C(=O)N[C@@H](CCCCN)C(=O)N[C@@H](C)C(=O)N[C@@H](CC(C)C)C(=O)N[C@@H](C)C(=O)NCC(N)=O ({NH(CH2CH2O)2(CH2)6Cl-Suc}-GRKKRRQRRRPQEDGGSFAYGAMKALAG-NH2) | > 10000 nM | 0% | 1.1% | 1.9% | –
3 | CC[C@H](C)[C@@H]1NC(=O)[C@H](CC(C)C)NC(=O)[C@H](Cc2c[nH]c3ccccc23)NC(=O)[C@H](Cc2ccc(O)cc2)NC(=O)[C@@H]2CCCN2C(=O)[C@H](CCC(N)=O)NC(=O)[C@H](CCCCN)NC(=O)[C@H](Cc2ccc(O)cc2)NC(=O)CSC[C@@H](C(N)=O)NC(=O)[C@H](Cc2c[nH]c3ccccc23)NC(=O)[C@H](CC(N)=O)NC1=O ({CH2CO}-YKQPYWLINWC-NH2; thioether N-11) | 12 nM | 48.6% | 2.7% | 2% | Kd [4]: 6 nM; inhibition [5]: inactive; inhibition [6]: inactive; inhibition [7]: inactive; inhibition [8]: inactive; inhibition [9]: inactive; inhibition [10]: inactive
4 | CSCC[C@H](NC(=O)[C@H](C)NC(=O)CNC(=O)[C@H](Cc1ccc(O)cc1)NC(=O)[C@H](Cc1c[nH]c2ccccc12)NC(=O)[C@H](Cc1ccccc1)NC(=O)[C@H](CO)NC(=O)CNC(=O)CNC(=O)[C@H](CC(=O)O)NC(=O)[C@H](CCC(=O)O)NC(=O)CCC(=O)NCCOCCOCCCCCCCl)C(=O)N[C@@H](CCCCN)C(=O)N[C@@H](C)C(=O)N[C@@H](CC(C)C)C(=O)N[C@@H](Cc1ccc(O)cc1)C(=O)NCC(N)=O ({NH(CH2CH2O)2(CH2)6Cl-Suc}-EDGGSFWYGAMKALYG-NH2) | 46 nM | – | 1.7% | 9.5% | Kd [4]: 29.4 nM
5 | CC[C@H](C)[C@@H]1NC(=O)[C@H](CC(C)C)NC(=O)[C@H](Cc2c[nH]c3ccccc23)N(C)C(=O)[C@H](Cc2ccc(O)cc2)NC(=O)[C@@H]2CCCN2C(=O)[C@H](CCC(N)=O)NC(=O)[C@H](C)N(C)C(=O)[C@H](Cc2ccc(O)cc2)NC(=O)CSC[C@@H](C(N)=O)NC(=O)[C@H](Cc2c[nH]c3ccccc23)NC(=O)[C@H](Cc2ccco2)NC1=O ({CH2CO}-Y[NMeA]QPY[NMeW]LI[Ala(2-furyl)]WC-NH2; thioether N-11) | 190 nM | – | – | – | –
6 | CCCC[C@@H]1NC(=O)[C@H](Cc2ccc(O)cc2)NC(=O)CSC[C@@H](C(N)=O)NC(=O)[C@H](Cc2c[nH]c3ccccc23)NC(=O)[C@H](CC(C)C)NC(=O)[C@H]([C@@H](C)CC)NC(=O)[C@H](CC(C)C)NC(=O)[C@H](Cc2c[nH]c3ccccc23)NC(=O)[C@H](Cc2ccc(O)cc2)NC(=O)[C@@H]2CCCN2C(=O)[C@H](CCC(N)=O)NC1=O ({CH2CO}-Y[Nle]QPYWLILWC-NH2; thioether N-11) | 59 nM | 62.2% | 3.4% | 1.1% | –
7 | CC[C@H](C)[C@@H]1NC(=O)[C@H](CC(C)C)NC(=O)[C@H](C)NC(=O)[C@H](Cc2ccc(O)cc2)NC(=O)[C@@H]2CCCN2C(=O)[C@H](CCC(N)=O)NC(=O)[C@H](CCCCN)NC(=O)[C@H](Cc2ccc(O)cc2)NC(=O)CSC[C@@H](C(N)=O)NC(=O)[C@H](Cc2c[nH]c3ccccc23)NC(=O)[C@H](CC(N)=O)NC1=O ({CH2CO}-YKQPYALINWC-NH2; thioether N-11) | 430 nM | – | – | – | –
8 | CC(C)C[C@@H]1NC(=O)[C@H](Cc2c[nH]c3ccccc23)NC(=O)[C@H](Cc2ccc(O)cc2)NC(=O)[C@@H]2CCCN2C(=O)[C@H](CCC(N)=O)NC(=O)[C@H](CCCCN)NC(=O)[C@H](Cc2ccc(O)cc2)NC(=O)CSC[C@@H](C(N)=O)NC(=O)[C@H](Cc2c[nH]c3ccccc23)NC(=O)[C@H](CC(N)=O)NC(=O)[C@H](C)NC1=O ({CH2CO}-YKQPYWLANWC-NH2; thioether N-11) | 170 nM | – | – | – | –
9 | CC[C@H](C)[C@@H]1NC(=O)[C@H](CC(C)C)NC(=O)[C@H](Cc2c[nH]c3ccccc23)NC(=O)[C@H](Cc2ccc(O)cc2)N(C)C(=O)[C@@H]2CCCN2C(=O)[C@H](CCC(C)C)NC(=O)[C@H](C)NC(=O)[C@H](Cc2ccc(O)cc2)N(C)C(=O)CSC[C@@H](C(N)=O)NC(=O)[C@H](Cc2c[nH]c3ccccc23)NC(=O)[C@H](CC(N)=O)NC1=O ({CH2CO}-[NMeY]A[hLeu]P[NMeY]WLINWC-NH2; thioether N-11) | 1800 nM | – | – | – | –
10 | CCCC[C@@H]1NC(=O)[C@H](Cc2ccc(O)cc2)NC(=O)CSC[C@@H](C(N)=O)NC(=O)[C@H](Cc2c[nH]c3ccccc23)NC(=O)[C@H](Cc2ccco2)NC(=O)[C@H]([C@@H](C)CC)NC(=O)[C@H](CC(C)C)NC(=O)[C@H](Cc2c[nH]c3ccccc23)NC(=O)[C@H](Cc2ccc(O)cc2)NC(=O)[C@@H]2CCCN2C(=O)[C@H](CCC(C)C)NC1=O ({CH2CO}-Y[Nle][hLeu]PYWLI[Ala(2-furyl)]WC-NH2; thioether N-11) | 1500 nM | – | – | – | –
11 | CC[C@H](C)[C@@H]1NC(=O)[C@H](CC(C)C)NC(=O)[C@H](Cc2c[nH]c3ccccc23)NC(=O)[C@H](Cc2ccc(O)cc2)NC(=O)[C@@H]2CCCN2C(=O)[C@H](C)NC(=O)[C@H](CCCCN)NC(=O)[C@H](Cc2ccc(O)cc2)NC(=O)CSC[C@@H](C(N)=O)NC(=O)[C@H](Cc2c[nH]c3ccccc23)NC(=O)[C@H](CC(N)=O)NC1=O ({CH2CO}-YKAPYWLINWC-NH2; thioether N-11) | 40 nM | – | – | – | –
12 | CC[C@H](C)[C@@H]1NC(=O)[C@H](CC(C)C)NC(=O)[C@H](Cc2c[nH]c3ccccc23)NC(=O)[C@H](Cc2ccc(O)cc2)NC(=O)[C@@H]2CCCN2C(=O)[C@H](C)NC(=O)[C@H](C)NC(=O)[C@H](Cc2ccc(O)cc2)NC(=O)CSC[C@@H](C(N)=O)NC(=O)[C@H](Cc2c[nH]c3ccccc23)NC(=O)[C@H](C)NC1=O ({CH2CO}-YAAPYWLIAWC-NH2; thioether N-11) | 820 nM | – | – | – | –
13 | CC[C@H](C)[C@@H]1NC(=O)[C@H](CC(C)C)NC(=O)[C@H](Cc2c[nH]c3ccccc23)NC(=O)[C@H](Cc2ccccc2)NC(=O)[C@@H]2CCCN2C(=O)[C@H](C)NC(=O)[C@H](C)NC(=O)[C@H](Cc2ccc(O)cc2)NC(=O)CSC[C@@H](C(N)=O)NC(=O)[C@H](Cc2c[nH]c3ccccc23)NC(=O)[C@H](CC(C)C)NC1=O ({CH2CO}-YAAPFWLILWC-NH2; thioether N-11) | 300 nM | – | – | – | –
